The source of these data is ChEMBL document CHEMBL4330163, “Veluflavanones A-P, Cytotoxic Geranylated Flavanones from Dalbergia velutina Stems” (J Nat Prod, 2019).

A value given as a limit tells only on which side of the number the result lay.

Common to all, as to assay type: functional, cell-based
Test [1] deals with HepG2. Kind of test: Cytotoxicity against human HepG2 cells by MTT assay. In a few lines: (§1)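 Modified MTT colorimetric assay on five human cancer lines (KB epidermoid, HeLa S3 cervical, MCF-7 breast, Hep G2 hepatocellular, HT-29 colon adenocarcinoma). Doxorubicin was run as positive control.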
On the technique in general: Formazan colour is commonly taken as a measure of viable cells.

For test [2], the system named is HeLa S3. Kind of test: Cytotoxicity against human HeLaS3 cells by MTT assay. The procedure, abridged: as §1
The subject of test [3] is KB. In words: Cytotoxicity against human KB cells by MTT assay. The procedure, abridged:
as §1

Test [4] has as its system MCF7. Kind of test: Cytotoxicity against human MCF7 cells by MTT assay. The procedure, abridged: as §1
For test [5], the system named is HT-29. In words: Cytotoxicity against human HT-29 cells by MTT assay. The procedure, abridged:
as §1

On to `CC1(CCC2OC2(C)C)CCc2c(ccc3c2O[C@H](c2ccc(O)cc2)CC3=O)O1` (stereo not given in full), for which the IC50 in test [1] is greater than 10 µM; in test [2], 8.3 µM; in test [3], greater than 10 µM; in test [4], greater than 10 µM; in test [5], greater than 10 µM.
Turning to `C=C(C)/C=C/CC1(C)CCc2c(ccc3c2O[C@H](c2ccc(O)cc2)CC3=O)O1` (stereo not given in full), the IC50 in test [1], in test [2], in test [3], in test [4] and in test [5] was greater than 10 µM each time.
For the compound `C=C(CCC=C(C)C)C(O)Cc1c(O)ccc2c1O[C@H](c1ccc(O)cc1)CC2=O` (stereo not given in full), the IC50 in test [1], in test [2], in test [3], in test [4] and in test [5] was greater than 10 µM throughout.
`CC(C)=CCCC1(C)CCc2c(cc(O)c3c2O[C@H](c2ccc(O)cc2)CC3=O)O1` (stereo not given in full): the IC50 is greater than 10 µM in test [1]; 9.9 µM in test [2]; greater than 10 µM in test [3]; greater than 10 µM in test [4]; greater than 10 µM in test [5].
As to `CC(C)=CCCC1(C)Oc2ccc3c(c2CC1O)O[C@H](c1ccc(O)cc1)CC3=O` (stereo not given in full), the IC50 in test [1], in test [2], in test [3], in test [4] and in test [5] was greater than 10 µM throughout.
Take `COC(C)(C)/C=C/C/C(C)=C/Cc1c(O)ccc2c1O[C@H](c1ccc(O)cc1)CC2=O`: the half-inhibitory concentration (IC50) in test [1], in test [2], in test [3], in test [4] and in test [5] was greater than 10 µM in each case.
As for `C=C(C)C(O)CC/C(C)=C/Cc1c(O)ccc2c1O[C@H](c1ccc(O)cc1)CC2=O` (stereo not given in full), the IC50 in test [1], in test [2], in test [3], in test [4] and in test [5] was greater than 10 µM each time.
For the compound `COC(C)(C)/C=C/CC1(C)CCc2c(ccc3c2O[C@H](c2ccc(O)cc2)CC3=O)O1` (stereo not given in full), the IC50 is greater than 10 µM in test [1]; 8.6 µM in test [2]; greater than 10 µM in test [3]; greater than 10 µM in test [4]; greater than 10 µM in test [5].
On to `C/C(=C\Cc1c(O)ccc2c1O[C@H](c1ccc(O)cc1)CC2=O)C/C=C/C(C)(C)O`, for which the IC50 in test [1], in test [2], in test [3], in test [4] and in test [5] was greater than 10 µM throughout.
Take `COc1cccc2c1C(=O)c1c(O)c3c(c(O)c1C2=O)C[C@@](O)(C(=O)CO)C[C@@H]3O[C@H]1C[C@H](N)[C@H](O)[C@H](C)O1` [DOXORUBICIN]: the IC50 turned out to be 1.07 µM in test [1]; 0.03 µM in test [2]; 0.13 µM in test [3]; 0.61 µM in test [4]; 0.34 µM in test [5].
For `CC(C)=CCCC(C)(O)C1Cc2c(ccc3c2O[C@H](c2ccc(O)cc2)CC3=O)O1` (stereo not given in full), in that order: greater than 10 µM, greater than 10 µM, greater than 10 µM, greater than 10 µM and greater than 10 µM.
For `CC(C)=CCC/C(C)=C/Cc1c(O)ccc2c1O[C@H](c1ccc(O)cc1)CC2=O`, in that order: greater than 10 µM, greater than 10 µM, greater than 10 µM, greater than 10 µM and greater than 10 µM.
On to `CC1(CCC(O)C(C)(C)O)CCc2c(ccc3c2O[C@H](c2ccc(O)cc2)CC3=O)O1` (stereo not given in full), for which the IC50 in test [1], in test [2], in test [3], in test [4] and in test [5] was greater than 10 µM in each case.
Take `C=C(C)C(O)CCC1(C)CCc2c(ccc3c2O[C@H](c2ccc(O)cc2)CC3=O)O1` (stereo not given in full): the IC50 in test [1], in test [2], in test [3], in test [4] and in test [5] was greater than 10 µM throughout.
With `COC(C=C(C)C)C/C(C)=C/Cc1c(O)ccc2c1O[C@H](c1ccc(O)cc1)CC2=O` (stereo not given in full), the IC50 in test [1], in test [2], in test [3], in test [4] and in test [5] was greater than 10 µM throughout.
In the case of `CC(C)(O)/C=C/CC1(C)CCc2c(ccc3c2O[C@H](c2ccc(O)cc2)CC3=O)O1` (stereo not given in full), the IC50 was greater than 10 µM in test [1]; 6.6 µM in test [2]; greater than 10 µM in test [3]; greater than 10 µM in test [4]; greater than 10 µM in test [5].
In the case of `CC1=CCC(O)C(C)(C)C1Cc1c(O)ccc2c1O[C@H](c1ccc(O)cc1)CC2=O` (stereo not given in full), the IC50 in test [1], in test [2], in test [3], in test [4] and in test [5] was greater than 10 µM throughout.
Turning to `CC(C)=CCCC1(C)CCc2c(ccc3c2O[C@H](c2ccc(O)cc2)CC3=O)O1` (stereo not given in full), the IC50 in test [1] is greater than 10 µM; in test [2], 8.1 µM; in test [3], 9.9 µM; in test [4] it was 9.9 µM; in test [5], greater than 10 µM.

The IC50 is the midpoint of a concentration-inhibition curve. Lower therefore signals inhibition by little substance.
